The species named for assay [1] is Rattus norvegicus. Kind of assay: Compound was evaluated for highest non-ulcerogenic dose (less than 50% ulcer incidence). It is filed as functional. Particulars: read-out: ED50. Put shortly:
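Taken from the 21-day adjuvant arthritis test in male Sprague-Dawley rats dosed orally each day from the day of adjuvant injection. Small intestines and stomachs were examined for ulceration at the end. The value is the highest dose giving less than 50% ulcer incidence.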

In assay [2] the test system is Rattus norvegicus. Kind of assay: Antiinflammatory efficacy is measured by the percent inhibition of paw volume during the 3 week adjuvant arthritis test at 0.0014 mM/kg (0.50 mg). Type of assay: functional. The gist of the method: (§1)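 Male Sprague-Dawley rats (200–230 g) were used in groups of eight. Each received 0.1 mL of 0.6% M. butyricum in heavy mineral oil into the plantar tissue of one hind paw. Daily oral gavage in 1% gum tragacanth or corn oil-water emulsion began on the injection day and ran 21 days. Total hind paw volume was measured by mercury displacement, and inhibition was taken versus vehicle-treated adjuvant controls.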

For assay [3], the system named is Rattus norvegicus. Kind of assay: Potency relative to phenylbutazone at 0.0014 mM/kg. It is filed as functional.
In assay [4] the test system is Rattus norvegicus. Kind of assay: Ulcerogenicity was measured in stomach during the 3 week adjuvant arthritis test.(animals with ulcers/animals in test) at 0.0014 mM/kg (0.50 mg). It is filed as functional. The gist of the method:
(§2)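 Male Sprague-Dawley rats (200–230 g) were injected in the plantar tissue of one hind paw with 0.1 mL of 0.6% M. butyricum suspension in heavy mineral oil. Daily oral gavage began on the day of adjuvant injection and ran for the 21 days, with drug suspended in 1% gum tragacanth or a corn oil-water emulsion. At the end the rats were sacrificed and the small intestine and stomach were examined for ulcers. Results are given as animals with ulcers/animals tested.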

Assay [5] has as its system Rattus norvegicus. Put plainly: Ulcerogenicity was measured in stomach during the 3 week adjuvant arthritis test.(animals with ulcers/animals in test) at 0.008 mM/kg (2.86 mg). It is filed as functional. The gist of the method: as §2
Assay [6] relates to Rattus norvegicus. Put plainly: Ulcerogenicity was measured in intestine during the 3 week adjuvant arthritis test.(animals with ulcers/animals in test) at 0.0014 mM/kg (0.50 mg). Type of assay: functional. The gist of the method:
as §2

Assay [7] concerns Rattus norvegicus. Put plainly: Ulcerogenicity was measured in intestine during the 3 week adjuvant arthritis test.(animals with ulcers/animals in test) at 0.008 mM/kg (2.86 mg). Type of assay: functional. Put shortly:
as §2

Assay [8] has as its system Rattus norvegicus. Put plainly: Antiinflammatory efficacy is measured by the weight gain in rats during the 3 week adjuvant arthritis test at 0.011 mM/kg (3.94 mg). Type of assay: functional. The gist of the method:
(§3)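 Rats were adjuvant-injected (M. butyricum in mineral oil, one hind paw) or given a mineral-oil placebo. They were dosed by gavage daily for 21 days from the injection day, with vehicle only for both control groups, then weighed at the end. Weight gain % = (treated − adjuvant control)/(negative control − adjuvant control) × 100.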

Assay [9] relates to Rattus norvegicus. Kind of assay: Antiinflammatory efficacy is measured by the weight gain in rats during the 3 week adjuvant arthritis test at 0.0014 mM/kg (0.50 mg). Type of assay: functional. Put shortly: as §3
For assay [10], the system named is Rattus norvegicus. Kind of assay: Antiinflammatory efficacy is measured by the weight gain in rats during the 3 week adjuvant arthritis test at 0.008 mM/kg (2.86 mg). It is filed as functional. Put shortly: as §3
Assay [11] concerns Rattus norvegicus. Put plainly: Antiinflammatory efficacy is measured by the percent inhibition of paw volume during the 3 week adjuvant arthritis test at 0.08 mM/kg (35.2 mg). Type of assay: functional. The gist of the method:
as §1

The subject of assay [12] is Rattus norvegicus. Put plainly: Antiinflammatory efficacy is measured by the percent inhibition of paw volume during the 3 week adjuvant arthritis test at 0.005 mM/kg (2.20 mg). Type of assay: functional. Put shortly: as §1
The subject of assay [13] is Rattus norvegicus. Put plainly: Antiinflammatory efficacy is measured by the percent inhibition of paw volume during the 3 week adjuvant arthritis test at 0.02 mM/kg (8.80 mg). Type of assay: functional. The gist of the method:
as §1

The subject of assay [14] is Rattus norvegicus. Kind of assay: The mean increase in paw volume was compared between drug treated groups and placebo to calculate the percent inhibition in rats at 0.02 mmol/kg by carrageenan Edema Assay; 40-49. Type of assay: functional.
Assay [15] relates to Rattus norvegicus. Put plainly: The percent inhibition was calculated from the average differences in hind paw volume between the adjuvant injected controls and the adjuvant-injected medicated rats at 0.08 mmol/kg; 80-89. Type of assay: functional.
In assay [16] the test system is Rattus norvegicus. Kind of assay: Ulcerogenicity was measured in intestine during the 3 week adjuvant arthritis test, no of animals with ulcers out of 4 animals tested at 0.08 mM/kg (35.2 mg) was reported. It is filed as functional. The gist of the method:
(§4)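 In the 21-day adjuvant arthritis model, male Sprague-Dawley rats (200–230 g) received an M. butyricum mineral-oil suspension into one hind paw. They were dosed daily by gavage from the day of injection. At the end of the study the rats were killed, and the small intestines were examined for ulcers. Results are given as the number of ulcerated animals over the number tested.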

Assay [17] has as its system Rattus norvegicus. Kind of assay: Ulcerogenicity was measured in intestine during the 3 week adjuvant arthritis test, no of animals with ulcers out of 4 animals tested at 0.16 mM/kg (70.4 mg) was reported. Type of assay: functional. Put shortly:
as §4

The subject of assay [18] is Rattus norvegicus. Kind of assay: Ulcerogenicity was measured in stomach during the 3 week adjuvant arthritis test, no of animals with ulcers out of 4 animals tested at 0.08 mM/kg (35.2 mg) was reported. Type of assay: functional. Put shortly: as §2
For assay [19], the system named is Rattus norvegicus. Put plainly: Ulcerogenicity was measured in stomach during the 3 week adjuvant arthritis test, no of animals with ulcers out of 4 animals tested at 0.16 mM/kg (70.4 mg) was reported. Type of assay: functional. The gist of the method:
as §2

Assay [20] relates to Rattus norvegicus. Kind of assay: Antiinflammatory efficacy is measured by the weight gain in rats during the 3 week adjuvant arthritis test at 0.16 mM/kg (70.4 mg). It is filed as functional. The gist of the method:
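Male Sprague-Dawley rats (200–230 g), eight per group, received 0.1 mL of 0.6% M. butyricum in heavy mineral oil (negative controls: mineral oil) into one hind-paw plantar tissue. Daily gavage in 1% gum tragacanth or corn oil-water emulsion began on the injection day, for 21 days. Weight gain is expressed as (treated − adjuvant control)/(negative control − adjuvant control) × 100.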

For assay [21], the system named is Rattus norvegicus. Put plainly: Ulcerogenicity was measured in intestine during the 3 week adjuvant arthritis test, no of animals with ulcers out of animals tested at 0.32 mM/kg (141 mg) was reported; toxic. Type of assay: functional, organism-based. The gist of the method:
as §2

Assay [22] relates to Rattus norvegicus. Kind of assay: Antiinflammatory efficacy is measured by the weight gain in rats during the 3 week adjuvant arthritis test at 0.08 mM/kg (35.2 mg). It is filed as functional. Put shortly:
as §3

Assay [23] deals with Rattus norvegicus. Put plainly: Antiinflammatory efficacy is measured by the weight gain in rats during the 3 week adjuvant arthritis test at 0.02 mM/kg (8.80 mg). Type of assay: functional. Put shortly:
as §3

In assay [24] the test system is Rattus norvegicus. Kind of assay: Antiinflammatory efficacy is measured by the weight gain in rats during the 3 week adjuvant arthritis test at 0.005 mM/kg (2.20 mg). Type of assay: functional. The gist of the method: as §3
In assay [25] the test system is Rattus norvegicus. Put plainly: Antiinflammatory efficacy is measured by the percent inhibition of paw volume during the 3 week adjuvant arthritis test at 0.08 mM/kg (32.24 mg). Type of assay: functional. The gist of the method:
as §1

Assay [26] has as its system Rattus norvegicus. Put plainly: Antiinflammatory efficacy is measured by the percent inhibition of paw volume during the 3 week adjuvant arthritis test at 0.02 mM/kg (8.11 mg). Type of assay: functional. The gist of the method:
as §1

Assay [27] concerns Rattus norvegicus. Kind of assay: Antiinflammatory efficacy is measured by the percent inhibition of paw volume during the 3 week adjuvant arthritis test at 0.005 mM/kg (2.03 mg). Type of assay: functional. Put shortly: as §1
Assay [28] has as its system Rattus norvegicus. Put plainly: The mean increase in paw volume was compared between drug treated groups and placebo to calculate the percent inhibition in rats at 0.02 mmol/kg by carrageenan Edema Assay; 50-59. It is filed as functional.
The subject of assay [29] is Rattus norvegicus. Put plainly: The percent inhibition was calculated from the average differences in hind paw volume between the adjuvant injected controls and the adjuvant-injected medicated rats at 0.08 mmol/kg; 90-99. Type of assay: functional.
Assay [30] has as its system Rattus norvegicus. Kind of assay: Ulcerogenicity was measured in intestine during the 3 week adjuvant arthritis test, no of animals with ulcers out of 3 animals tested at 0.32 mM/kg (130 mg) was reported. It is filed as functional. Put shortly:
as §4

Assay [31] has as its system Rattus norvegicus. Put plainly: Ulcerogenicity was measured in stomach during the 3 week adjuvant arthritis test, no of animals with ulcers out of 8 animals tested at 0.08 mM/kg (32.4 mg) was reported. It is filed as functional. The gist of the method: as §2
The test system of assay [32] is Rattus norvegicus. Put plainly: Ulcerogenicity was measured in intestine during the 3 week adjuvant arthritis test, no of animals with ulcers out of 8 animals tested at 0.08 mM/kg (32.4 mg) was reported. Type of assay: functional. Put shortly:
as §4

Assay [33] deals with Rattus norvegicus. Put plainly: Ulcerogenicity was measured in stomach during the 3 week adjuvant arthritis test, no of animals with ulcers out of 3 animals tested at 0.32 mM/kg (130 mg) was reported. Type of assay: functional. The gist of the method: as §2
Assay [34] has as its system Rattus norvegicus. Put plainly: Antiinflammatory efficacy is measured by the weight gain in rats during the 3 week adjuvant arthritis test at 0.02 mM/kg (8.11 mg). It is filed as functional. Put shortly:
as §3

Assay [35] relates to Rattus norvegicus. Kind of assay: Antiinflammatory efficacy is measured by the weight gain in rats during the 3 week adjuvant arthritis test at 0.08 mM/kg (32.24 mg). Type of assay: functional. Put shortly: as §3
For assay [36], the system named is Rattus norvegicus. Kind of assay: Antiinflammatory efficacy is measured by the weight gain in rats during the 3 week adjuvant arthritis test at 0.005 mM/kg (2.03 mg). Type of assay: functional. The gist of the method: as §3
The test system of assay [37] is Rattus norvegicus. Kind of assay: Potency relative to phenylbutazone at 0.02 […]. Type of assay: functional.

The structures appear in SMILES notation.

A word on the Inhibition: it is the drop in the measured response relative to a control, in per cent. In general, inhibition in vivo refers to the change of the read-out against control, counted positive when it falls.

With `COc1ccc2c(c1)c(CC(=O)O)c(C)n2C(=O)c1ccc(Cl)cc1` [INDOMETHACIN], the highest non-ulcerogenic dose in the assay filed under Rattus norvegicus [1] worked out at 0.4 µmol/kg. The Inhibition with Rattus norvegicus [2] is on record as 63%. For the same compound, in the assay on Rattus norvegicus [3], the Potency is listed as 20%. In addition, the Ulcerogenic index in the assay on Rattus norvegicus [4] was 6; in the assay with Rattus norvegicus [5] it was 5; with Rattus norvegicus [6] it was 3; in the assay with Rattus norvegicus [7], 17. Besides, the values for the Weight gain in the assay with Rattus norvegicus [8], in the assay on Rattus norvegicus [9] and in the assay on Rattus norvegicus [10] were 38%, 14% and 48%, respectively.

On to `CC(CN1CCCCC1CC1CCCCC1)c1cccc(C(O)c2ccc(Cl)cc2)c1` (centres undefined), for which the highest non-ulcerogenic dose in the assay filed under Rattus norvegicus [1] was 1 µmol/kg. The Inhibition was determined as 88% in the assay with Rattus norvegicus [11], 64% in the assay on Rattus norvegicus [12] and 70% with Rattus norvegicus [13]. Further, the inhibition in vivo at 20 µmol/kg in the assay on Rattus norvegicus [14] is 40%. Moreover, the inhibition in vivo at 80 µmol/kg in the assay on Rattus norvegicus [15] is 80%. The Ulcerogenic index with Rattus norvegicus [16] is 1; in the assay on Rattus norvegicus [17] it was 3; in the assay on Rattus norvegicus [18], 0; with Rattus norvegicus [19], 0; in the assay on Rattus norvegicus [21] it was “Toxic”. The Weight gain is 84% with Rattus norvegicus [20], 87% in the assay with Rattus norvegicus [22], 69% in the assay on Rattus norvegicus [23] and 40% with Rattus norvegicus [24].

Turning to `CC(CN1CCCCC1CC1CCCCC1)c1cccc(C(O)c2ccccc2)c1` (centres undefined), the highest non-ulcerogenic dose in the assay filed under Rattus norvegicus [1] worked out at 8 µmol/kg. Also, the Inhibition is on record as 110% with Rattus norvegicus [25], 82% in the assay on Rattus norvegicus [26] and 37% in the assay with Rattus norvegicus [27]. The inhibition in vivo at 20 µmol/kg in the assay with Rattus norvegicus [28] was 30%. Moreover, the inhibition in vivo at 80 µmol/kg with Rattus norvegicus [29] was 90%. In addition, the Ulcerogenic index with Rattus norvegicus [30] is given as 3; with Rattus norvegicus [31], 1; in the assay with Rattus norvegicus [32], 1; in the assay on Rattus norvegicus [33], 1. For the same compound, the Weight gain in the assay with Rattus norvegicus [34] is listed as 36%; in the assay on Rattus norvegicus [35], 67%; in the assay on Rattus norvegicus [36] it was 13%. The same compound registered a Relative potency in the assay on Rattus norvegicus [37] of 8.6%.

The record behind these values is ChEMBL document CHEMBL1122782, “Bulky amine analogues of ketoprofen: potent antiinflammatory agents” (J Med Chem, 1984).
